Laboratory results as given in ChEMBL document CHEMBL2062435, “Synthesis and in vitro antibacterial activity of gemifloxacin derivatives containing a substituted benzyloxime moiety” (2012).

Test system: Staphylococcus epidermidis
Assay: Antimicrobial activity against extended spectrum beta-lactamases-producing methicillin-sensitive Staphylococcus epidermidis 10-11 after 18-24 hrs by two-fold serial dilution method
Format: functional
Outline: (§1)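 Agar-medium twofold serial dilution against Gram-positive and Gram-negative strains; MIC taken as the lowest compound concentration giving complete inhibition of bacterial growth after incubation at 35 °C for 18-24 h.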

| Compound | MIC [µg/mL] |
| --- | --- |
| COc1cc(CO/N=C2\CN(c3nc4c(cc3F)c(=O)c(C(=O)O)cn4C3CC3)CC2CN)c([N+](=O)[O-])cc1OC.CS(=O)(=O)O (racemic) | 2 |

Test system: Pseudomonas aeruginosa
Assay: Antimicrobial activity against Pseudomonas aeruginosa 10-12 after 18-24 hrs by two-fold serial dilution method
Format: functional
Outline: as §1

| Compound | MIC [µg/mL] |
| --- | --- |
| COc1cc(CO/N=C2\CN(c3nc4c(cc3F)c(=O)c(C(=O)O)cn4C3CC3)CC2CN)c([N+](=O)[O-])cc1OC.CS(=O)(=O)O (racemic) | 16 |

Test system: Enterococcus faecalis
Assay: Antimicrobial activity against Enterococcus faecalis 10-5 after 18-24 hrs by two-fold serial dilution method
Format: functional
Outline: as §1

| Compound | MIC [µg/mL] |
| --- | --- |
| COc1cc(CO/N=C2\CN(c3nc4c(cc3F)c(=O)c(C(=O)O)cn4C3CC3)CC2CN)c([N+](=O)[O-])cc1OC.CS(=O)(=O)O (racemic) | 0.125 |

Test system: Enterococcus faecalis
Assay: Antimicrobial activity against Enterococcus faecalis 10-6 after 18-24 hrs by two-fold serial dilution method
Format: functional
Outline: as §1

| Compound | MIC [µg/mL] |
| --- | --- |
| COc1cc(CO/N=C2\CN(c3nc4c(cc3F)c(=O)c(C(=O)O)cn4C3CC3)CC2CN)c([N+](=O)[O-])cc1OC.CS(=O)(=O)O (racemic) | 16 |

Test system: Staphylococcus aureus
Assay: Antimicrobial activity against extended spectrum beta-lactamases-producing methicillin-resistant Staphylococcus aureus 10-15 after 18-24 hrs by two-fold serial dilution method
Format: functional
Outline: (§2)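 Agar twofold serial dilution MIC against clinical isolates. MIC was taken as the lowest concentration giving complete inhibition of bacterial growth after incubation at 35 °C for 18-24 h.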

| Compound | MIC [µg/mL] |
| --- | --- |
| COc1cc(CO/N=C2\CN(c3nc4c(cc3F)c(=O)c(C(=O)O)cn4C3CC3)CC2CN)c([N+](=O)[O-])cc1OC.CS(=O)(=O)O (racemic) | 1 |

Test system: Pseudomonas aeruginosa
Assay: Antimicrobial activity against extended spectrum beta-lactamases-producing Pseudomonas aeruginosa 10-9 after 18-24 hrs by two-fold serial dilution method
Format: functional
Outline: as §1

| Compound | MIC [µg/mL] |
| --- | --- |
| COc1cc(CO/N=C2\CN(c3nc4c(cc3F)c(=O)c(C(=O)O)cn4C3CC3)CC2CN)c([N+](=O)[O-])cc1OC.CS(=O)(=O)O (racemic) | 16 |

Test system: Staphylococcus epidermidis
Assay: Antimicrobial activity against extended spectrum beta-lactamases-producing methicillin-resistant Staphylococcus epidermidis 10-13 after 18-24 hrs by two-fold serial dilution method
Format: functional
Outline: as §2

| Compound | MIC [µg/mL] |
| --- | --- |
| COc1cc(CO/N=C2\CN(c3nc4c(cc3F)c(=O)c(C(=O)O)cn4C3CC3)CC2CN)c([N+](=O)[O-])cc1OC.CS(=O)(=O)O (racemic) | 1 |

Test system: Pseudomonas aeruginosa
Assay: Antimicrobial activity against extended spectrum beta-lactamases-producing Pseudomonas aeruginosa 10-18 after 18-24 hrs by two-fold serial dilution method
Format: functional
Outline: as §1

| Compound | MIC [µg/mL] |
| --- | --- |
| COc1cc(CO/N=C2\CN(c3nc4c(cc3F)c(=O)c(C(=O)O)cn4C3CC3)CC2CN)c([N+](=O)[O-])cc1OC.CS(=O)(=O)O (racemic) | 16 |

Test system: Klebsiella pneumoniae
Assay: Antimicrobial activity against extended spectrum beta-lactamases-producing Klebsiella pneumoniae 10-1 after 18-24 hrs by two-fold serial dilution method
Format: functional
Outline: as §1

| Compound | MIC [µg/mL] |
| --- | --- |
| COc1cc(CO/N=C2\CN(c3nc4c(cc3F)c(=O)c(C(=O)O)cn4C3CC3)CC2CN)c([N+](=O)[O-])cc1OC.CS(=O)(=O)O (racemic) | > 128 |

Test system: Pseudomonas aeruginosa
Assay: Antimicrobial activity against extended spectrum beta-lactamases-producing Pseudomonas aeruginosa 10-5 after 18-24 hrs by two-fold serial dilution method
Format: functional
Outline: as §1

| Compound | MIC [µg/mL] |
| --- | --- |
| COc1cc(CO/N=C2\CN(c3nc4c(cc3F)c(=O)c(C(=O)O)cn4C3CC3)CC2CN)c([N+](=O)[O-])cc1OC.CS(=O)(=O)O (racemic) | 16 |

Test system: Escherichia coli
Assay: Antimicrobial activity against extended spectrum beta-lactamases-producing Escherichia coli 10-2 after 18-24 hrs by two-fold serial dilution method
Format: functional
Outline: as §1

| Compound | MIC [µg/mL] |
| --- | --- |
| COc1cc(CO/N=C2\CN(c3nc4c(cc3F)c(=O)c(C(=O)O)cn4C3CC3)CC2CN)c([N+](=O)[O-])cc1OC.CS(=O)(=O)O (racemic) | > 128 |

Test system: Escherichia coli
Assay: Antimicrobial activity against extended spectrum beta-lactamases-producing Escherichia coli 10-3 after 18-24 hrs by two-fold serial dilution method
Format: functional
Outline: as §1

| Compound | MIC [µg/mL] |
| --- | --- |
| COc1cc(CO/N=C2\CN(c3nc4c(cc3F)c(=O)c(C(=O)O)cn4C3CC3)CC2CN)c([N+](=O)[O-])cc1OC.CS(=O)(=O)O (racemic) | > 128 |

Test system: Klebsiella pneumoniae
Assay: Antimicrobial activity against Klebsiella pneumoniae 10-4 after 18-24 hrs by two-fold serial dilution method
Format: functional
Outline: as §1

| Compound | MIC [µg/mL] |
| --- | --- |
| COc1cc(CO/N=C2\CN(c3nc4c(cc3F)c(=O)c(C(=O)O)cn4C3CC3)CC2CN)c([N+](=O)[O-])cc1OC.CS(=O)(=O)O (racemic) | > 128 |

Test system: Escherichia coli
Assay: Antimicrobial activity against extended spectrum beta-lactamases-producing Escherichia coli 10-4 after 18-24 hrs by two-fold serial dilution method
Format: functional
Outline: as §1

| Compound | MIC [µg/mL] |
| --- | --- |
| COc1cc(CO/N=C2\CN(c3nc4c(cc3F)c(=O)c(C(=O)O)cn4C3CC3)CC2CN)c([N+](=O)[O-])cc1OC.CS(=O)(=O)O (racemic) | 4 |

Test system: Staphylococcus aureus
Assay: Antimicrobial activity against extended spectrum beta-lactamases-producing methicillin-sensitive Staphylococcus aureus 10-13 after 18-24 hrs by two-fold serial dilution method
Format: functional
Outline: as §1

| Compound | MIC [µg/mL] |
| --- | --- |
| COc1cc(CO/N=C2\CN(c3nc4c(cc3F)c(=O)c(C(=O)O)cn4C3CC3)CC2CN)c([N+](=O)[O-])cc1OC.CS(=O)(=O)O (racemic) | 0.125 |

Test system: Enterococcus faecium
Assay: Antimicrobial activity against Enterococcus faecium 10-9 after 18-24 hrs by two-fold serial dilution method
Format: functional
Outline: as §1

| Compound | MIC [µg/mL] |
| --- | --- |
| COc1cc(CO/N=C2\CN(c3nc4c(cc3F)c(=O)c(C(=O)O)cn4C3CC3)CC2CN)c([N+](=O)[O-])cc1OC.CS(=O)(=O)O (racemic) | 16 |

Test system: Staphylococcus aureus
Assay: Antimicrobial activity against extended spectrum beta-lactamases-producing methicillin-sensitive Staphylococcus aureus 10-14 after 18-24 hrs by two-fold serial dilution method
Format: functional
Outline: as §1

| Compound | MIC [µg/mL] |
| --- | --- |
| COc1cc(CO/N=C2\CN(c3nc4c(cc3F)c(=O)c(C(=O)O)cn4C3CC3)CC2CN)c([N+](=O)[O-])cc1OC.CS(=O)(=O)O (racemic) | 0.125 |

Test system: Staphylococcus aureus
Assay: Antimicrobial activity against Staphylococcus aureus ATCC […] after 18-24 hrs by two-fold serial dilution method
Format: functional
Outline: as §1

| Compound | MIC [µg/mL] |
| --- | --- |
| COc1cc(CO/N=C2\CN(c3nc4c(cc3F)c(=O)c(C(=O)O)cn4C3CC3)CC2CN)c([N+](=O)[O-])cc1OC.CS(=O)(=O)O (racemic) | 0.015 |
